Screening results deposited in PubChem BioAssay by several laboratories.
IMP-1 inhibitor: IMP-1 metallo-beta-lactamase inhibitors, primary screen, biochemical, epi-absorbance readout, Pseudomonas aeruginosa enzyme. metallo-beta-lactamase IMP-1 (Pseudomonas aeruginosa). purified IMP-1, nitrocefin hydrolysis, epi-absorbance fluorescence. inhibition, % at 5.6 µM. actives 0.45% (n = 290,000);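 active = inhibition above the mean plus 3 SD of all compounds in the same screening run, cut at about 4.5% in these data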;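 also: 0% = IMP-1 with DMSO and 100% = DMSO wells lacking enzyme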
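Test system: recombinant IMP-1 enzyme, purified / Medium: HEPES buffer pH 7.1 with ZnSO4 and Brij 35 / Doses: single dose, 5.6 µM / Times: 25 °C, 15 min preincubation, 25 min reaction / Detection: Epi-absorbance via hydrolysed-nitrocefin quenching of white-plate fluorescence, 480/530 nm, EDTA stop / Evaluation: percent inhibition from optical density relative to buffer-blank wells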
RanGTP-Imp inh: inhibitors of RanGTP-importin-beta interaction, primary screen, biochemical, FRET, CFP-Ran, YFP-importin-beta, homogeneous; cell-free CFP-Ran/YFP-importin-beta FRET ratio; inhibition, % (no concentration beside the values); actives 1.1% (n = 300,000); Ran GTPase (GTP-bound) - importin-beta complex;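 active = more than half of the replicate wells show a fall in the fluorescence ratio signal beyond about 16%, limit read from the data, passing the limit was not always enough; inconclusive = exactly half of the replicate wells pass the set limit; inactive = fewer than half of replicates pass the limit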;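 also: 0% = DMSO wells and 100% = Ran loaded with GDP instead of GTP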
Runt-CBFb FRET: inhibitors of RUNX1 Runt–CBFb binding, primary screen, biochemical, FRET, Cerulean-Runt, Venus-CBFb, uHTS. actives 0.46% (n = 220,000). Runt-related transcription factor 1 (Homo sapiens) + Core-binding factor subunit beta …. AID 1496, 2009. inhibition, % at 20 µM. Cerulean-Runt/Venus-CBFb FRET ratio 530/480, 1 h;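 active = inhibition over about 50% at 20 µM in the single-dose screen, limit read from the data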;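 also: 0% = DMSO wells and 100% = excess unlabeled CBFb competitor control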
Target sequence (Q01196 whole entry, looked up): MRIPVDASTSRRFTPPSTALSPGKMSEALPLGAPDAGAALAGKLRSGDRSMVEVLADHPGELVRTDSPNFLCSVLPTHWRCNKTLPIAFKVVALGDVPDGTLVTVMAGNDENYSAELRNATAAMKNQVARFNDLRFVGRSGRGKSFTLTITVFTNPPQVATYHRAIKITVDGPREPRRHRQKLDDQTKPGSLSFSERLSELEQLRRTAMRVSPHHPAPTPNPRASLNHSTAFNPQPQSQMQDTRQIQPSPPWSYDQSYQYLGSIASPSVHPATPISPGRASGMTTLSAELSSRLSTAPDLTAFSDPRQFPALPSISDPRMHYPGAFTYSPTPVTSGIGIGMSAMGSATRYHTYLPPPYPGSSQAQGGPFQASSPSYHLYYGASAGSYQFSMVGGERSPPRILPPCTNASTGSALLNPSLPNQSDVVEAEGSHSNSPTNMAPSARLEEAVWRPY
Target sequence (Q13951 whole entry, looked up): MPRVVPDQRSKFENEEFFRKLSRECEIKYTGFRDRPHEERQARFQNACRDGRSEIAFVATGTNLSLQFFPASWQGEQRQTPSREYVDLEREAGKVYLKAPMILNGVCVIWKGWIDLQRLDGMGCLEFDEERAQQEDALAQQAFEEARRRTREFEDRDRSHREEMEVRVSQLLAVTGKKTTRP
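Measured by: fluorescence energy transfer, 422 nm excitation, 530/480 nm emission; test system: Cerulean-tagged RUNX1 Runt domain (FRET donor) fusion protein; buffer or medium: Tris pH 7.5 buffer with BSA; compound: one dose, 20 µM compound, 1% DMSO; times: two 1 h room-temperature incubations shielded from light; benchmarks: unlabeled CBFb 5 µM, positive control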
Runt-SMMHC FRET: inhibitors of RUNX1 Runt–CBFb-SMMHC binding, primary screen, biochemical, FRET, Cerulean-Runt, Venus-CBFb-SMMHC, uHTS. actives 0.74% (n = 220,000). AID 1434, 2008. Cerulean-Runt/Venus-CBFb-SMMHC FRET ratio 530/480, 1 h. Runt-related transcription factor 1 (Homo sapiens) + Core-binding factor subunit beta …. inhibition, % at 20 µM;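 active = mean inhibition across duplicate retests at 20 µM reaching about 50%, limit read from the data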;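 also: 0% = DMSO wells and 100% = wells with excess untagged CBFb-SMMHC; inhibitors lower the FRET ratio by blocking Runt binding to CBFb-SMMHC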
VIM-2 inh: VIM-2 metallo-beta-lactamase inhibitors, primary screen, biochemical, epi-absorbance readout, Pseudomonas aeruginosa enzyme | inhibition, % at 5.6 µM | purified VIM-2, nitrocefin hydrolysis, epi-absorbance fluorescence | actives 0.89% (n = 290,000) | AID 1527, 2009;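 active = inhibition above the mean of all tested compounds plus 3 SD, cutoff set per screening run, cut at about 7.5% in these data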;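 also: red hydrolysis product quenches plate fluorescence so inhibitors raise well fluorescence; 0% = enzyme with DMSO and 100% = DMSO without enzyme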
* marks the source's active call; other numbers are inactive results; ? = inconclusive; . = no result given. Compounds with a hit are over-represented: about 2.6% of the library has one in this group of screens.

SMILES	IMP-1 inhibitor	RanGTP-Imp inh	Runt-CBFb FRET	Runt-SMMHC FRET	VIM-2 inh
CC(=O)c1ccc(OCc2cc(C(=O)N3CCN(C4CCCC4)C(=O)C3)no2)cc1	0	1	.	.	1
CCOC(=O)c1cc2c(=O)n3ccccc3nc2n(C(C)C)c1=NC(=O)c1c(-c2ccccc2Cl)noc1C	-4	1	82*	88*	-2
COc1ccccc1CNC(=O)N1CCN(c2ccccc2C)CC1	52*	0	.	.	1
CCC1(c2ccccc2)NC(=O)N(CC(=O)Nc2ccc(Cl)c(S(=O)(=O)N3CCCCC3)c2)C1=O (stereo not given)	.	-1	.	.	.
CCc1c(C)c(C#N)c2[nH]c3ccccc3n2c1=S	0	10	15	84*	2
Cc1cc(Nc2c(C)n(C)n(-c3ccccc3)c2=O)n2c(nc3cc(F)c(F)cc32)c1C#N	-2	96*	20	2	-2
O=C(Nc1ccnn1C1CCN(Cc2cccc(OCCO)c2)CC1)C1CC1	-3	0	.	.	-1
CCC1=NN2C(=N)/C(=C\c3ccc(OCCOc4ccc(NC(C)=O)cc4)c(OC)c3)C(=O)N=C2S1	-3	-3	.	.	10*
CCCCNC(=O)OCC(CC)NC(=O)OCC(C)C (stereo not given)	8.7*	3	-4	0	-4
O=C1CN(S(=O)(=O)c2cccc(C(=O)O)c2)c2ccccc2N1	-1	3	.	.	2
O=S(=O)(Nc1c(S(=O)(=O)c2ccccc2)c2nc3ccccc3nc2n1C1CCCCC1)c1ccccc1	-2	6	4	11	-2
O=C(NNc1cc(N2CCOCC2)nc(N2CCOCC2)n1)c1ccc(Cl)cc1Cl	-2	76*	4	-5	-4
O=C(NCCCn1ccnc1)c1cccc(Cl)c1	-1	2	.	.	-1
Cc1ccc(CNc2nc(N)c([N+](=O)[O-])c(Nc3ccc(F)cc3)n2)cc1	-1	19*	0	4	-3
CCOc1ccc(CNC(=O)Cn2nc(C)c3c(C)n(-c4ccc(C)cc4)nc3c2=O)cc1	11*	2	.	.	0
COc1ccc(C2C3=C(N=C4SCC(=O)N42)c2ccccc2CC3)cc1OC (stereo not given)	5.9*	-3	-1	2	-2
O=C(NCC(c1cccs1)N1CCOCC1)C1CCN(S(=O)(=O)c2c(Cl)cccc2Cl)CC1 (stereo not given)	.	-1	.	.	.
C=C(C)Cc1c(C)c(C#N)c2[nH]c3ccccc3n2c1=O	-1	42*	.	.	4
COc1cc(/C=C2\SC(=S)N(CCC(=O)NC3CCCC3)C2=O)cc(OC)c1OC	-2	-3	.	.	-2
COc1ccc(N2CCN(S(=O)(=O)c3c(C)nc4sccn4c3=O)CC2)cc1	-2	-2	.	.	-1
NC(=O)c1cc(NC(=O)c2ccc(NS(=O)(=O)c3cccs3)cc2)cc(C(N)=O)c1	0	5	1	-1	-1
Cc1ccc2c(c1)CCCN2S(=O)(=O)c1cccc(C(=O)Nc2ccccc2C(=O)O)c1	-2	-1	.	.	-3
O=C(O)c1c2c(nc3ccccc13)/C(=C/c1ccc(O)cc1)CC2	-2	-10	20	86*	-1
CCc1c(C)c(C#N)c2nc3ccccc3n2c1NCc1ccccn1	-2	12	32	65*	3
Cc1c(C)c2ccc(OC(C)C(=O)NCCN3CCOCC3)c(C)c2oc1=O (stereo not given)	-3	-3	.	.	7
SMILES	IMP-1 inhibitor	RanGTP-Imp inh	Runt-CBFb FRET	Runt-SMMHC FRET	VIM-2 inh
CCc1nnc(NC(=O)CSc2nc3ccccc3s2)s1	-4	-1	-1	-52	-7
CCC1CCCCN1CCCNC(=O)Cn1ncn2nc(-c3ccc(OC)cc3)cc2c1=O (stereo not given)	0	4	.	.	0
CS(=O)(=O)N(CC(=O)N1CCN(Cc2ccccc2)CC1)c1cccc(F)c1	1	2	.	.	-1
CCN1CCN(c2ccc(NC(=O)c3ccc4c(c3)[nH]c(=O)n4Cc3ccc(OC)cc3)cc2)CC1	-2	1	0	4	11*
CCCN1CCc2c(sc(NC(=O)Cc3ccc(F)cc3)c2C(N)=O)C1	-2	133*	.	.	-2
CCc1ccccc1NC(=O)NC1CC2CCC(C1)N2Cc1ccco1 (stereo not given)	-1	6	0	3	-2
CN(C)CCSc1nc(-c2ccccc2)nc2c1CCC2	0	-2	1	0	9.8*
COc1ccc(C(=O)N2CCN(CC(=O)N3CCOCC3)CC2)cc1	0	-4	.	.	0
c1ccc(Cn2c(-c3cccs3)nc3nc4ccccc4nc32)cc1	-4	?	23	65*	-4
Cn1c(/C=C/c2ccc(Cl)cc2)nc2ccccc2c1=O	-1	20*	.	.	0
Cc1csc(NC(=O)CCCSc2nc3ccccc3s2)n1	-2	-1	2	5	-3
CC(C)C(=O)Nc1nnc(CSCc2ccccc2F)s1	-1	3	-2	2	10*
Cc1csc(NC(=O)c2cc(C)nc3ccccc23)n1	-2	4	0	8	-3
Cc1ccc(S(=O)(=O)NC(C(=O)Oc2ccc3c(C)c(Cl)c(=O)oc3c2)c2ccccc2)cc1 (stereo not given)	-1	72*	64*	59*	1
CCC(C(=O)NCCCN1CCN(C)CC1)n1nc(C)c2sc3ccccc3c2c1=O (stereo not given)	-3	-1	.	.	0
Cc1cc(-c2ccc(C(C)C)c(S(=O)(=O)Nc3cc(C)on3)c2)on1	0	7	.	.	1
COC(=O)c1c(NC(=O)CCS(=O)(=O)c2ccccc2)sc2c1CCN(C)C2	-1	79*	.	.	-2
COc1ccc(OC)c(-c2cc(C(=O)NCCCn3ccnc3)no2)c1	0	?	0	3	8.4*
C=CCn1c(N)c(C(=O)Nc2ccccc2)c2nc3ccccc3nc21	-1	18*	4	5	1
Cc1nn(-c2ccccc2)c2c1c(C)c(CCC(=O)N1CCOCC1)c(=O)n2C	-2	1	.	.	10*
CC[C@@H](C)[C@H](NC(=O)Cc1c(C)c2cc3c(C)coc3c(C)c2oc1=O)C(=O)O	-4	2	.	.	2
CCn1c2ccccc2c2nnc(SCC(=O)OCN3C(=O)c4ccccc4C3=O)nc21	-5	-3	0	0	-1
COc1ccc(C2C3=C(CC(C)(C)CC3=O)Nc3c2c(=O)[nH]c2nc(C)nn32)cc1 (stereo not given)	-1	46*	87*	135*	-1
COCCCNc1nc2nonc2nc1N1CCN(Cc2cccc(C)c2)CC1	-2	0	24	82*	-3
